Test results taken from ChEMBL document CHEMBL1268865, “Cytotoxic 3,4-seco-Atisane Diterpenoids from Croton barorum and Croton goudotii” (J Nat Prod, 2010).
pIC50: −log10 of the molar value.

How the values were obtained:
KB = assay: Cytotoxicity against human KB cells after 72 hrs; assay type: functional, cell-based
Summary of the method: (§1)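 KB, HT29, A549 and HL60 lines were sourced from ATCC, with Taxotere as the reference compound. IC50 is the concentration that reduced cell growth by 50%, reported as the mean of duplicate experiments.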

HT-29 = assay: Cytotoxicity against human HT-29 cells after 72 hrs; assay type: functional, cell-based; conditions: HT-29, 72 h; summary of the method: as §1
A549 = assay: Cytotoxicity against human A549 cells after 72 hrs; assay type: functional, cell-based; conditions: A549, 72 h; summary of the method: as §1
HL-60 = assay: Cytotoxicity against human HL60 cells after 72 hrs; assay type: functional, cell-based; conditions: HL-60, 72 h; summary of the method: as §1
K562 [1] = assay: Cell cycle arrest in human K562 cells assessed as accumulation at S phase at 4 uM after 24 hrs using propidium iodide staining by flow cytometry (reference value: 56.7%); assay type: functional
K562 [2] = assay: Cell cycle arrest in human K562 cells assessed as accumulation at G0/G1 phase at 4 uM after 24 hrs using propidium iodide staining by flow cytometry (reference value: 30.1%); assay type: functional
K562 [3] = assay: Cell cycle arrest in human K562 cells assessed as accumulation at G2/M phase at 4 uM after 24 hrs using propidium iodide staining by flow cytometry (reference value: 12.1%); assay type: functional

CC(=O)O[C@@]12CO[C@@H]1C[C@H](O)[C@@]1(C)C(=O)[C@H](O)C3=C(C)[C@@H](OC(=O)[C@H](O)[C@@H](NC(=O)OC(C)(C)C)c4ccccc4)C[C@@](O)([C@@H](OC(=O)c4ccccc4)[C@H]21)C3(C)C [DOCETAXEL]
pIC50 (KB): 6.54 | pIC50 (HT-29): 6.04 | pIC50 (A549): 6.43 | pIC50 (HL-60): 6.28

C=C1C(=O)[C@]23CC[C@@H](C(=C)C)[C@]4(C)CCC(=O)O[C@@]42C[C@H]1C[C@@H]3OC(C)=O [CROTOBARIN]
Activity (K562 [1]): 25.7% | Activity (K562 [2]): 12.3% | Activity (K562 [3]): 56.5% | pIC50 (KB): 5.60 | pIC50 (HT-29): 5.68 | pIC50 (A549): 6.10 | pIC50 (HL-60): 6.25

C=C1C(=O)[C@@]23CC[C@@H]1C[C@@]21OC(=O)CC[C@@]1(C)[C@H](C(=C)C)CC3 [CROTOGOUDIN]
Activity (K562 [1]): 31.8% | Activity (K562 [2]): 22.2% | Activity (K562 [3]): 33.6% | pIC50 (KB): 5.82 | pIC50 (HT-29): 5.72 | pIC50 (A549): 6.27 | pIC50 (HL-60): 6.31
